Laboratory results taken from ChEMBL document CHEMBL3351764, “Design, synthesis and biological activity of flavonoid derivatives as selective agonists for neuromedin U 2 receptor” (Bioorg Med Chem, 2014).
pEC50: −log10 of the molar value. Activity calls are given as the source filed them. No cut-off for these calls is given here.

What was measured:
[1] = molecular target: Melanocyte-stimulating hormone receptor (Mus musculus) (UniProt Q01727); assay: Agonist activity at mouse MC1 receptor at 100 uM to 5 mM
Chain of Melanocyte-stimulating hormone receptor (Mus musculus) (Q01727 whole entry, looked up): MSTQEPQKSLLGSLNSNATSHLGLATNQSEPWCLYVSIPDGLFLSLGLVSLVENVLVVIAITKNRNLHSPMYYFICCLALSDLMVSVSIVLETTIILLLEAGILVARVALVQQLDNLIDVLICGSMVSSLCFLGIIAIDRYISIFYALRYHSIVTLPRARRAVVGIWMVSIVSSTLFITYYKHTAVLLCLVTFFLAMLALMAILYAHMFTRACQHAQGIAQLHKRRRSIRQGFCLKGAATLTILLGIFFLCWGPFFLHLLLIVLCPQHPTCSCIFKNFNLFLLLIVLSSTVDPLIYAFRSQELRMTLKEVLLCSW

[2] = molecular target: T1, Adenosine receptor A1 (Homo sapiens) (UniProt P30542); assay: Agonist activity at human A1 receptor at 100 uM to 5 mM
T1 sequence (whole entry): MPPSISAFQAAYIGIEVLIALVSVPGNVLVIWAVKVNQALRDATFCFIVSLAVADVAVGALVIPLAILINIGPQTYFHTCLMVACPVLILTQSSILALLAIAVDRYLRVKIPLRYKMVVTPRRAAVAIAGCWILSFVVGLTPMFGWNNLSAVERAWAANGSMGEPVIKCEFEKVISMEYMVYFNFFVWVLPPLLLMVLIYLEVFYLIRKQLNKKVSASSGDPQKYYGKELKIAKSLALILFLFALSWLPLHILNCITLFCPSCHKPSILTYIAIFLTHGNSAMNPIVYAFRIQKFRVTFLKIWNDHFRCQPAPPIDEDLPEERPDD

[3] = molecular target: T2, Orexin receptor type 2 (Homo sapiens) (UniProt O43614); assay: Agonist activity at human orexin 2 receptor at 100 uM to 5 mM
T2 sequence (whole entry): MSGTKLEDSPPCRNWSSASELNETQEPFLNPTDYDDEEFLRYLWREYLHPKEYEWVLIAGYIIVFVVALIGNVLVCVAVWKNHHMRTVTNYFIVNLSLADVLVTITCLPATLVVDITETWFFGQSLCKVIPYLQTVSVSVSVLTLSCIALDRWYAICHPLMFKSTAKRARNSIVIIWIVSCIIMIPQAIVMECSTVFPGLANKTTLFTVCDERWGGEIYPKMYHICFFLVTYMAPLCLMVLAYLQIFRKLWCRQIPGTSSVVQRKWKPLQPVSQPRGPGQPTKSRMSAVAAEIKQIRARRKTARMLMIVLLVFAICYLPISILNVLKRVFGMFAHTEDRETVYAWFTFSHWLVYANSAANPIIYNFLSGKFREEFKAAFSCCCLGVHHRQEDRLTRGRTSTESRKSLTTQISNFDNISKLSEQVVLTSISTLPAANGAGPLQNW

[4] = molecular target: Melanocortin receptor 3 (Mus musculus) (UniProt P33033); assay: Agonist activity at mouse MC3 receptor at 100 uM to 5 mM
Chain of Melanocortin receptor 3 (Mus musculus) (P33033 whole entry): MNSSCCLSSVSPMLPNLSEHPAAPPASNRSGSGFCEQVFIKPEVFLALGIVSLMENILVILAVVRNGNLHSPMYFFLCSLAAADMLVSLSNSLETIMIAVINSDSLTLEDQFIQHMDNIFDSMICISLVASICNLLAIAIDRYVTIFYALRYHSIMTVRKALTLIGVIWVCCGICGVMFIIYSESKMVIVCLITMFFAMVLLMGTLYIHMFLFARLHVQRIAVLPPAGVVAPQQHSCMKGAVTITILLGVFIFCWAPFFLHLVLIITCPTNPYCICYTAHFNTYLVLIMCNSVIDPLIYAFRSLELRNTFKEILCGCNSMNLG

[5] = molecular target: T3, Neuromedin-U receptor 1 (Homo sapiens) (UniProt Q9HB89); assay: Agonist activity at human NMU1 receptor at 100 uM to 5 mM
T3 sequence (whole entry): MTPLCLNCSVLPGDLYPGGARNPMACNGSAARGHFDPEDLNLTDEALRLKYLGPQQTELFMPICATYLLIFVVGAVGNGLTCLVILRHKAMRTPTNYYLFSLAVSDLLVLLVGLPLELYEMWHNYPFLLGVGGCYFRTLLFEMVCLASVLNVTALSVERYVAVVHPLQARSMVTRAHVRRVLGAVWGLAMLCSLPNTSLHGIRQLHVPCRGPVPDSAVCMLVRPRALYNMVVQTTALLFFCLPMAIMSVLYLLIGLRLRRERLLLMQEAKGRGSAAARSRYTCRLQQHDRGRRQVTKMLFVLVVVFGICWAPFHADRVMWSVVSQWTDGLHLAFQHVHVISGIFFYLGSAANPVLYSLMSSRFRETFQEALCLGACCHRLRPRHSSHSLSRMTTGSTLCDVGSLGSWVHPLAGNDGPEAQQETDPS

[6] = molecular target: T4, 5-hydroxytryptamine receptor 2C (Homo sapiens) (UniProt P28335); assay: Agonist activity at human 5HT2C receptor at 100 uM to 5 mM
T4 sequence (whole entry): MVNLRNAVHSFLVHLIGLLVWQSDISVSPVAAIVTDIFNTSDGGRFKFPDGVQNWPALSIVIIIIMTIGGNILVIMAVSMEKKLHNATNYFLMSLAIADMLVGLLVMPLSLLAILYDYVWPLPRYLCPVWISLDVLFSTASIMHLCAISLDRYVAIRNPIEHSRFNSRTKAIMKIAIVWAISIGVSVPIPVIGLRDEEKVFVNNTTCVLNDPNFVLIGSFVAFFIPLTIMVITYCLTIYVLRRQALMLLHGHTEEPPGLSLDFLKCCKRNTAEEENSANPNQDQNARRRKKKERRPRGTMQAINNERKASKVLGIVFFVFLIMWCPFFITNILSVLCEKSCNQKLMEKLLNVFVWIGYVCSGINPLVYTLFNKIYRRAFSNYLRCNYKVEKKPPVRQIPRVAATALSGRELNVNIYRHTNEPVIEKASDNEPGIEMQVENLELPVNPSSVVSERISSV

[7] = molecular target: Melanin-concentrating hormone receptor 1 (Homo sapiens) (UniProt Q99705); assay: Agonist activity at human MCH1 receptor at 100 uM to 5 mM
Chain of Melanin-concentrating hormone receptor 1 (Homo sapiens) (Q99705 whole entry): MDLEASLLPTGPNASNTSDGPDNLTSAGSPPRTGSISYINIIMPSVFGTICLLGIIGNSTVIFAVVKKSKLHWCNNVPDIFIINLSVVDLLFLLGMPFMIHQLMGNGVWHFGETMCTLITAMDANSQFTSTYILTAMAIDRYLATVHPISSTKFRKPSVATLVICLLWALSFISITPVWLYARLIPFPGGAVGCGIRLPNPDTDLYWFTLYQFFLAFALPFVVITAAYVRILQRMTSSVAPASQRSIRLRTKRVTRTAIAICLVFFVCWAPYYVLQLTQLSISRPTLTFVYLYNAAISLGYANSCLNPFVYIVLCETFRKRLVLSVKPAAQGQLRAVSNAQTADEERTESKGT

Neuromedin-U receptor 2 = Neuromedin-U receptor 2 (Homo sapiens, UniProt Q9GZQ4); assay: Agonist activity at human NMU2R transfected in HEK293 cells after 7 hrs by luciferase reporter gene assay; format: cell-based; details: for pEC50: read-out: EC50; for EC50: hek293
Chain of Neuromedin-U receptor 2 (Q9GZQ4 whole entry): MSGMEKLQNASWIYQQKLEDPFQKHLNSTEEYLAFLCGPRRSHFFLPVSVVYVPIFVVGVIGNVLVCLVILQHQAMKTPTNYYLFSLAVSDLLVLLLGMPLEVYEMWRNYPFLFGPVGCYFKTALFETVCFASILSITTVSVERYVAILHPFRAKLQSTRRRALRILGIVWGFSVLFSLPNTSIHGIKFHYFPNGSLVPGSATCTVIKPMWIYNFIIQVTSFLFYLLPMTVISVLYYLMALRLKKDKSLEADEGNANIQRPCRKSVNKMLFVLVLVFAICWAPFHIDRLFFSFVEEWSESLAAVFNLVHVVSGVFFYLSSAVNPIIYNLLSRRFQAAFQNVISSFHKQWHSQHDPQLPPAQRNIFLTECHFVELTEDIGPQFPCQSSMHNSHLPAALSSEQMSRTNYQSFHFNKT
How it was run: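 HEK-293 cells were stably co-transfected with a reporter gene construct and human NMU2R cDNA in pcDNA3.1(+), maintained under G418 selection at 37 °C in 5% CO2, then seeded and incubated overnight. Compounds were added at various concentrations for 7 h at 37 °C, followed by Bright-Glo luciferase read-out. Forskolin and NMU served as positive controls. EC50 was fitted by four-parameter logistic regression; means ± SEM of three independent experiments.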

[8] = molecular target: T5, Parathyroid hormone/parathyroid hormone-related peptide receptor (Homo sapiens) (UniProt Q03431); assay: Agonist activity at human PTH receptor at 100 uM to 5 mM
T5 sequence (whole entry): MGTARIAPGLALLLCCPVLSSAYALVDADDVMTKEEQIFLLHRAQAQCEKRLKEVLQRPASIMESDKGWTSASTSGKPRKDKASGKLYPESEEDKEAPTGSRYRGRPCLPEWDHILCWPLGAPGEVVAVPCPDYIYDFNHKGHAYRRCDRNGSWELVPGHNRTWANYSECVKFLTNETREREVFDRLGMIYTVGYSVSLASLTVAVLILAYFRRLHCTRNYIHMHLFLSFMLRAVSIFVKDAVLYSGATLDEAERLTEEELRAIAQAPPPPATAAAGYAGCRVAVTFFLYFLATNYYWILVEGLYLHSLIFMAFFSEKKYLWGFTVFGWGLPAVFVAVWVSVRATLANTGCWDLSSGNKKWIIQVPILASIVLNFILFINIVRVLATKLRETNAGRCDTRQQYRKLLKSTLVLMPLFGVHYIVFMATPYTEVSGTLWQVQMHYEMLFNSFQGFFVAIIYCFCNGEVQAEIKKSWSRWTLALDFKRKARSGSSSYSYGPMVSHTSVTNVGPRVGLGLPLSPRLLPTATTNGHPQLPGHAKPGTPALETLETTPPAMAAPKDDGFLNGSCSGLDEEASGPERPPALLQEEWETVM

[9] = molecular target: Melanocortin receptor 3 (Homo sapiens) (UniProt P41968); assay: Agonist activity at human MC3 receptor at 100 uM to 5 mM
Chain of Melanocortin receptor 3 (Homo sapiens) (P41968 whole entry): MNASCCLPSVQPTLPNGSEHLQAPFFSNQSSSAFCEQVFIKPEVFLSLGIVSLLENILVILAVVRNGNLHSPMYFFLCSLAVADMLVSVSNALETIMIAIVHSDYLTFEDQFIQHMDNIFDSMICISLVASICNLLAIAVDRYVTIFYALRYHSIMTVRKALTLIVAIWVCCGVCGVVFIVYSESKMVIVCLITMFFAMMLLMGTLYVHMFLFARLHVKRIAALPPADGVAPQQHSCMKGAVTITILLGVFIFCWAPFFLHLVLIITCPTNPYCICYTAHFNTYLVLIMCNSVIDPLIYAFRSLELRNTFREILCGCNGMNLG

| SMILES | Activity [1] | Activity [2] | Activity [3] | Activity [4] | Activity [5] | Activity [6] | Activity [7] | pEC50 (Neuromedin-U receptor 2) | Activity [8] | Activity [9] | EC50 (Neuromedin-U receptor 2) |
| --- | --- | --- | --- | --- | --- | --- | --- | --- | --- | --- | --- |
| O=c1c(OCCO)c(-c2cc(Br)ccc2F)oc2ccccc12 | inactive | inactive | inactive | inactive | inactive | inactive | inactive | 4.33 | inactive | inactive | – |
| O=c1c(O)c(-c2cc(Br)ccc2F)oc2ccccc12 | inactive | inactive | inactive | inactive | inactive | inactive | inactive | 4.85 | inactive | inactive | – |
| O=c1cc(-c2ccc(Cl)cc2Cl)oc2ccccc12 | inactive | inactive | inactive | inactive | inactive | inactive | inactive | – | inactive | inactive | Not Active |
| O=c1c(O)c(-c2cccc(Cl)c2)oc2ccccc12 | inactive | inactive | inactive | inactive | inactive | inactive | inactive | – | inactive | inactive | Not Active |
| COc1cc(-c2cc(=O)c3ccccc3o2)ccc1O | inactive | inactive | inactive | inactive | inactive | inactive | inactive | – | inactive | inactive | Not Active |
| COc1cc(-c2oc3ccccc3c(=O)c2O)ccc1O | inactive | inactive | inactive | inactive | inactive | inactive | inactive | – | inactive | inactive | Not Active |
| O=c1c(O)c(-c2ccc(O)cc2)oc2ccccc12 | inactive | inactive | inactive | inactive | inactive | inactive | inactive | – | inactive | inactive | Not Active |
| O=c1c(O)c(-c2cccc(Cl)c2F)oc2ccccc12 | inactive | inactive | inactive | inactive | inactive | inactive | inactive | 4.51 | inactive | inactive | – |
| Fc1ccccc1C1C=Cc2ccccc2O1 (racemic) | inactive | inactive | inactive | inactive | inactive | inactive | inactive | – | inactive | inactive | Not Active |
| O=c1cc(-c2ccc(O)cc2)oc2ccccc12 | inactive | inactive | inactive | inactive | inactive | inactive | inactive | – | inactive | inactive | Not Active |
| CN(C)c1ccc(C2C=Cc3ccccc3O2)cc1 (racemic) | inactive | inactive | inactive | inactive | inactive | inactive | inactive | – | inactive | inactive | Not Active |
| COc1c(-c2cc(Br)ccc2F)oc2ccccc2c1=O | inactive | inactive | inactive | inactive | inactive | inactive | inactive | – | inactive | inactive | Not Active |
| COc1ccc(-c2cc(=O)c3ccccc3o2)cc1O | inactive | inactive | inactive | inactive | inactive | inactive | inactive | – | inactive | inactive | Not Active |
| O=c1c(O)c(-c2ccc(Br)cc2F)oc2ccccc12 | inactive | inactive | inactive | inactive | inactive | inactive | inactive | 4.14 | inactive | inactive | – |
| COc1ccc(F)c(-c2oc3ccccc3c(=O)c2O)c1 | inactive | inactive | inactive | inactive | inactive | inactive | inactive | 3.60 | inactive | inactive | – |
